Results: ChEMBL document CHEMBL5030567, “Macrocyclic Inhibitors of HGF-Activating Serine Proteases Overcome Resistance to Receptor Tyrosine Kinase Inhibitors and Block Lung Cancer Progression” (J Med Chem, 2021)
In brackets after ≈: the same amount, converted by molar mass. Activity calls are given as the source filed them. The rule behind the calls is not given here. Numbered stars: 1 amine (or outer) side, 2 acyl side, 3 side chain; on linkers, the order of the positions; unused ones are H or OH. Square brackets hold non-standard residues; d marks the D form. Peptide text beside a SMILES is read from it. X1 = N=C(N)NCCC[C@H](N[*:1])C(=O)c1nc2ccc(C(=O)[*:2])cc2s1

Legend:
[1] = target: Serine protease hepsin (Homo sapiens, UniProt P05981); assay: Inhibition of recombinant human C-terminal 10-His tagged hepsin (Arg45 to Leu417) expressed in mouse myeloma cells using Boc-QAR-AMC as substrate preincubated for 30 mins followed by substrate addition by fluorescence based assay; type: single protein
Serine protease hepsin, sequence (P05981 1-162 limits assumed): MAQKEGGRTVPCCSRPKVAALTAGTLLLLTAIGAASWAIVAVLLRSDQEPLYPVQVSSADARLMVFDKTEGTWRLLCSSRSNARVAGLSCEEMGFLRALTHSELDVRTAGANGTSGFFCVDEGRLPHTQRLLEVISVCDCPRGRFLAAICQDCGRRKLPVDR
Serine protease hepsin, sequence (P05981 163-417 limits assumed): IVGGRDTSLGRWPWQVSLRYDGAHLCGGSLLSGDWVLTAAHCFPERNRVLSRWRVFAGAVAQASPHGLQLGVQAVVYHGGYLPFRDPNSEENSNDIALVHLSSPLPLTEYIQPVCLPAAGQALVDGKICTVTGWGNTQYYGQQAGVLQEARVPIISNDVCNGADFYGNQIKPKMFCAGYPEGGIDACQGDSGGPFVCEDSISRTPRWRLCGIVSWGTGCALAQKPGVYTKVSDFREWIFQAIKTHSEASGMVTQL
In short: (§1)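 Inhibitor in 11-point serial dilution (0-20 µM final, 2% DMSO) pre-incubated 30 min at room temperature with enzyme in TNC buffer (25 mM Tris, 150 mM NaCl, 5 mM CaCl2, 0.01% Triton X-100, pH 8). […] Hepsin activated beforehand 24 h at 37°C. Fluorescence ex 380/em 460 nm kinetic; four-parameter fit of velocities; mean of three experiments.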

[2] = tested on: NCI-H596; assay: Inhibition of pro-HGF stimulated cell growth in human H596 cells at 10 uM by ELISA; type: functional, cell-based
[3] = tested on: HCC827; assay: Cytotoxicity against human HCC827 cells assessed as reduction in cell viability at 0.1 to 1 uM after 72 hrs by crystal violet staining based assay; settings: dose 0.1-1 µM
[4] = Acute toxicity in NSG mouse at 20 to 100 mg/kg, ip administered for 7 days; type: organism-based; settings: in vivo, dose 20-100 mg/kg, time 7 day
[5] = Half life in mouse plasma at 20 mg/kg, ip; type: ADME, organism-based; settings: in vivo, 20 mg/kg
[6] = Solubility of compound at pH 7.4; type: physicochemical; settings: buffer
[7] = tested on: HCC827; assay: Cytotoxicity against human HCC827 cells assessed as reduction in cell viability at 0.1 to 1 uM after 72 hrs in presence of pro-HGF by crystal violet staining based assay; settings: dose 0.1-1 µM
[8] = Stability in human plasma assessed as half life; type: ADME, cell-free
[9] = target: T1, Suppressor of tumorigenicity 14 protein (Homo sapiens, UniProt Q9Y5Y6); assay: Inhibition of recombinant human N-terminal met-His6-tagged matriptase catalytic domain (Gly596 to Val855 residues) expressed in Escherichia coli using Boc-QAR-AMC as substrate preincubated for 30 mins followed by substrate addition by fluorescence based assay; in short: as §1
T1 sequence (Q9Y5Y6 whole entry): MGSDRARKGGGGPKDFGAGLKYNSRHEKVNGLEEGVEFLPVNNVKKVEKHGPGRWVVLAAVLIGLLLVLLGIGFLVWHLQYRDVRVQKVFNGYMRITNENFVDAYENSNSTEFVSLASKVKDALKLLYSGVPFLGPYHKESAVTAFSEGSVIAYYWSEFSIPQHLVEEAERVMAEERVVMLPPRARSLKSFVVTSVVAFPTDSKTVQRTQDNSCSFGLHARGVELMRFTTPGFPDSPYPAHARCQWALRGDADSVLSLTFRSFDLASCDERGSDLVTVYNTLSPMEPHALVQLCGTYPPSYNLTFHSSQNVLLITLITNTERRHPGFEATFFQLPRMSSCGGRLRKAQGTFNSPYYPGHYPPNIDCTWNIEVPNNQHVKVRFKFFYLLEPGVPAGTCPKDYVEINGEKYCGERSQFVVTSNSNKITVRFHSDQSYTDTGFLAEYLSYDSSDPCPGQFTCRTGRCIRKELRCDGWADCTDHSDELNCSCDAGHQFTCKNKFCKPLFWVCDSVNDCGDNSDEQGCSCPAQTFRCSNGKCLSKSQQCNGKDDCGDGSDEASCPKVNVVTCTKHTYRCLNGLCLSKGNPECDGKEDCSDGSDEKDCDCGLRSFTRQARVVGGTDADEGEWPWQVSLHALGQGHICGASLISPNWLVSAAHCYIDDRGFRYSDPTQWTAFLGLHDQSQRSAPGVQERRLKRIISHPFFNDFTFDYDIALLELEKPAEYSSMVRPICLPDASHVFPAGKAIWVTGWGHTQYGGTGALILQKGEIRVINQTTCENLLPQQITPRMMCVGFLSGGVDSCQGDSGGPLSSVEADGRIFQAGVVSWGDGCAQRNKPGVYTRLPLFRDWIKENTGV

[10] = Toxicity in hHGF knock in NSG mouse xenografted with human NCI-H596 cells at 50 mg/kg, ip administered daily for 25 days; type: organism-based; settings: in vivo, 600 h, time 25 day

## CC(=O)N[C@@H](CO)C(=O)N[C@@H](CCCCN)C(=O)N[C@@H](CC(C)C)C(=O)N[C@@H](CCCNC(=N)N)C(=O)c1nc2ccc(C(=O)N[C@H](C(N)=O)C(C)C)cc2s1 (Ac-SKL[X1]V-NH2)
[1]
  IC50: 0.38 nM
[2]
  inhibition: Active
[3]
  Activity: inactive
[4]
  Activity: Non-Toxic
[5]
  t1/2: 2 h
[6]
  solubility: 200 µM (≈ 161 µg/mL)
[7]
  Activity: Active
[8]
  t1/2: 2.33 h
[9]
  IC50: 21 nM
[10]
  Activity: Non-Toxic
